Assay results published in the array DNA melting data of Ke et al. (doi:10.1101/2024.01.08.574731).

Experiments:
[1] = melting temperature; fluorescence melt of hairpins on a sequencing array, two-state fit, raised by 9.35 °C to match UV melts; conditions: sodium 0.088 M
Method in brief: (§1)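 With Cy3 and quencher oligos annealed, library hairpins on a sequenced MiSeq flow cell were imaged for Cy3 fluorescence in 50 mM Na-HEPES pH 8.0, 25 mM NaCl, in 2.5 °C steps up to 60 °C. Melting temperature and folding enthalpy were derived from bootstrapped two-state fits of signals normalised to pre-quench Cy3 and to control constructs. Four replicates were combined by inverse variance, with fitted temperatures raised by 9.35 °C to match UV melts.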

[2] = folding enthalpy; higher = less favourable; fluorescence melt of hairpins on a sequencing array, two-state fit; conditions: sodium 0.088 M
Method in brief: as §1

Sequence	Tm [1] [°C]	folding enthalpy [2] [kJ/mol]
GTGCACGGAAACGTACAC (((.(((....))).)))	48.5	-133
GTGCAGACGAAAGTCCAC (((..(((....))))))	37.9	-70.8
GTGCAGCGAAAGCTCCAC (((.(((....))).)))	44.7	-91.4
GTGCAGGGAAACCTACAC (((.(((....))).)))	41.5	-133
GTGCATACGAAAGTACAC (((..(((....))))))	29.3	-37.3
GTGCATCGAAAGATCCAC (((.(((....))).)))	38.1	-118
GTGCATGGAAACACGCAC ((((.((....)).))))	47.7	-145
GTGCATGGAAACATGCAC (((((((....)))))))	68.6	-141
GTGCATGGAAACATGTGC (..((((....))))..)	43	-104
GTGCCACGAAAGTGACAC (((.(((....))).)))	56.5	-171
GTGCCAGCGAAAGCTCAC (((..(((....))))))	52.6	-27.9
GTGCCAGGAAACCAGCAC ((((..(....)..))))	41.5	-121
GTGCCAGGAAACTGGTGC (..((((....))))..)	48	-109
GTGCCCCGAAAGGGCCAC (((.(((....))).)))	51.3	-56.2
GTGCCCGAAAGGGACAC ((((((....))).)))	58.7	-107
GTGCCCGAAAGGGCCAC ((((((....))).)))	57.2	-31.3
GTGCCCGAAAGGGTACAC ((((((....)))..)))	61.6	-58.4
GTGCCGCGAAAGCGCCAC (((.(((....))).)))	53.8	-76.3
GTGCCGGGAAACCAGCAC ((((.((....)).))))	50.1	-142
GTGCCGGGAAACCGACAC (((.(((....))).)))	52.9	-140
GTGCCGGGAAACTGGCAC (((((.(....).)))))	66	-155
GTGCCTACGAAAGTACAC (((..(((....))))))	37.8	-19.1
GTGCCTCCGAAAGGACAC (((..(((....))))))	52.4	-36.1

Sequence	Tm [1] [°C]	folding enthalpy [2] [kJ/mol]
GTGCCTCGAAAGAGTCAC (((.(((....))).)))	50.4	-123
GTGCCTGGAAACGGGCAC (((((.(....).)))))	65.5	-154
GTGCCTGGAAACGGGTAC ((.((.(....).)).))	44	-78
GTGCGACGAAAGTCCAC (((.(((....))))))	52	-123
GTGCGAGGAAACCCGCAC (((((.(....).)))))	58.1	-145
GTGCGCCGAAAGGCCAC (((.(((....))))))	58.6	-89.2
GTGCGCCGAAAGGCCCAC (((.(((....))).)))	48.5	-102
GTGCGCGAAAGCGAACAC ((((((....)))..)))	58.5	-52.8
GTGCGCGAAAGCGACAC ((((((....))).)))	63.8	-70.8
GTGCGCGGAAACGTGCAC ((((.((....)).))))	67.5	-148
GTGCGTACGAAAGTACAC (((..(((....))))))	54.1	-43.9
GTGCGTCGAAAGACACAC (((.(((....))).)))	53.5	-163
GTGCGTCGAAAGACCAC (((.(((....))))))	56.2	-124
GTGCGTGCGAAAGCACAC (((..(((....))))))	63.5	-38.3
GTGCGTGGAAACGCGCAC (((((.(....).)))))	65.6	-99
GTGCGTTCGAAAGAACAC (((..(((....))))))	54.1	-48.7
GTGCTACCGAAAGGTCAC (((..(((....))))))	37	-64.8
GTGCTAGGAAACCAGCAC (((((.(....).)))))	49.9	-155
GTGCTCACGAAAGTGCAC (((..(((....))))))	48.3	-83.1
GTGCTGCGAAAGCACAC (((.(((....))))))	55.3	-81.3
GTGCTGCGAAAGCACCAC (((.(((....))).)))	52.6	-62.9
GTGCTGGCGAAAGCCCAC (((..(((....))))))	49.3	-43.1
GTGCTGGGAAACTAGCGC (.(((.(....).))).)	45.5	-124

Sequence	Tm [1] [°C]	folding enthalpy [2] [kJ/mol]
GTGCTGGGAAACTGGCAC ((((..(....)..))))	49.7	-110
GTGCTTCGAAAGAAACAC (((.(((....))).)))	45.6	-151
GTGCTTCGAAAGAACAC (((.(((....))))))	42.8	-134
GTGCTTGGAAACAAACAC (((.(((....))).)))	39.1	-121
GTGCTTGGAAACAAGTGC (..((((....))))..)	43	-87.8
GTGCTTGGAAACGAGTAC ((.((.(....).)).))	35	-80.6
GTGGAAGGAAACTTCCGC (.(((((....))))).)	51.1	-101
GTGGAAGGAAACTTTCGC (.(.(((....))).).)	30	-83.8
GTGGACCGAAAGGTTCAC (((.(((....))).)))	59.8	-154
GTGGACGAAAGTCCCAC ((((((....))).)))	48.8	-50.7
GTGGACGAAAGTCGACAC ((((((....)))..)))	47.5	-91
GTGGACGAAAGTCTTCAC ((((((....)))..)))	32.4	-53.3
GTGGACGGAAACGTCTAC ((.((((....)))).))	52.2	-104
GTGGACGGAAACGTCTGC (..((((....))))..)	49.2	-66.1
GTGGACTCGAAAGAGCAC (((..(((....))))))	39.7	-89.4
GTGGAGCGAAAGCTTCAC (((.(((....))).)))	58.1	-149
GTGGAGGGAAACCTCTAC ((.((((....)))).))	46.7	-107
GTGGAGGGAAACTTCCAC (((((.(....).)))))	47.3	-127
GTGGAGTCGAAAGACCAC (((..(((....))))))	44.9	-86.3
GTGGATCCGAAAGGACAC (((..(((....))))))	39.4	-97.6
GTGGATCGAAAGATGCAC (((.(((....))).)))	55.9	-192
GTGGATCGAAAGATTCAC (((.(((....))).)))	53.8	-160
GTGGATGAAAATCCAC ((((((....))))))	59.9	-142

Sequence	Tm [1] [°C]	folding enthalpy [2] [kJ/mol]
GTGGATGGAAACGTCTAC ((.((.(....).)).))	32.5	-82.7
GTGGCAGGAAACTGCCGC (.(((((....))))).)	61.1	-76.6
GTGGCAGGAAACTGCTAC ((.((((....)))).))	53.1	-110
GTGGCCGAAAGGCACCAC ((((((....)))..)))	43.6	-51.5
GTGGCCGAAAGGCCGCAC ((((((....)))..)))	62.9	-38.1
GTGGCCGAAAGGCTCCAC ((((((....)))..)))	39	-47.8
GTGGCCGAAAGGCTGCAC ((((((....)))..)))	46.7	-52
GTGGCCGGAAACGGCTGC (..((((....))))..)	51.9	-54.5
GTGGCGCGAAAGCGCAC (((.(((....))))))	57.6	-33.6
GTGGCTACGAAAGTACAC (((..(((....))))))	32.9	-47.4
GTGGCTGGAAACAGCCGC (.(((((....))))).)	63	-72.9
GTGGCTGGAAACAGCTGC (..((((....))))..)	47.4	-65.3
GTGGGACCGAAAGGTCAC (((..(((....))))))	64.2	-81.4
GTGGGACGAAAGTCCAC (((.(((....))))))	55.9	-55.3
GTGGGACGAAAGTCGCAC (((.(((....))).)))	66.3	-161
GTGGGAGGAAACTCCCAC (((((((....)))))))	67.2	-134
GTGGGAGGAAACTCTCGC (.(.(((....))).).)	37.2	-126
GTGGGCGAAAGCCAACAC ((((((....)))..)))	53.5	-62.8
GTGGGCGAAAGCCACCAC ((((((....)))..)))	47.2	-53.1
GTGGGCGAAAGCCAGCAC ((((((....)))..)))	46.5	-53.7
GTGGGCGAAAGCCCCAC ((((((....))).)))	60.2	-47.2
GTGGGCGAAAGCCGTCAC ((((((....)))..)))	36.9	-55.2
